Data: publication PMC10287037 (European journal of medicinal chemistry, 2023)
Like-named read-outs stand apart in the source and are kept apart here.

Key:
[1] = test system: PBL not stimulated with PHA; test: Cytotoxicity in resting human PBLs; type: cell-based; details: 72 h, read-out: IC50 (compound concentration required to inhibit cell growth by 50%)
Method in brief: (§1)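 Healthy-donor human PBLs; non-adherent cells at 5×10^5 cells/mL in growth medium. Proliferating cultures received PHA; resting cultures used the same density without PHA. Graded compound concentrations from 10 mM DMSO stocks. Viability by MTT after 72 h incubation. IC50 is the concentration inhibiting cell growth by 50%.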

PBL stimulated with PHA = test: Cytotoxicity in PHA-stimulated human PBLs; type: cell-based; details: 72 h, read-out: IC50 (compound concentration required to inhibit cell growth by 50%)
Method in brief: as §1

VL51 cells [2] = test: p-histone H3 staining of mitotic cells by flow cytometry; type: cell-based, human; details: 24 h
Method in brief: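 VL51 lymphoma cells in RPMI-1640 with 20% FBS, penicillin-streptomycin-neomycin and 1% L-glutamine at 37 °C, 5% CO2. Seeded at 2.0×10^5 per well in 6-well plates, then treated 24 h at indicated concentrations. Harvested by centrifugation, fixed in 70% ice-cold ethanol, stained with anti-phospho-histone H3 antibody plus PI, and analysed by flow cytometry as % p-H3-positive (mitotic) cells.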

[3] = test system: A549, CCRF-CEM and VL51 cells; test: Apoptosis assay; type: cell-based, human; details: 48 h incubation; annexin-V/PI
Method in brief: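 A549, CCRF-CEM and VL51 cultured at 37 °C, 5% CO2; lymphoma line in RPMI-1640 with 20% FBS, pen-strep-neomycin and 1% L-glutamine. Test compound from 10 mM DMSO stock, several concentrations, 48 h. Annexin-V Fluos kit per manufacturer: annexin-V-FITC (FL1) and PI (FL3) by flow cytometry. Apoptotic % = annexin-V+ plus annexin-V/PI double-positive cells; mean ± S.E.M., three independent experiments.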

VL51 cells [4] = test: Mitochondrial membrane potential; type: cell-based, human; details: 24 h, 0.5 and 1.0 μM, VL51, JC-1
Method in brief: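 VL51 lymphoma cells were grown in RPMI-1640 with 20% FBS, pen-strep-neomycin and 1% L-glutamine at 37 °C, 5% CO2. Cells were treated 24 h with test compound diluted from a 10 mM DMSO stock. They were then labelled with JC-1 and analysed by flow cytometry in the FL1 and FL2 channels.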

leukemia cell lines = test: NCI five-dose screening, leukemia subpanel; type: cell-based, human; details: for GI50: Homo sapiens, read-out: GI50 values (range over subpanel)
Method in brief: (§2)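 Run by NCI. Prescreen at 10^-5 M across 60 human lines from nine tumour types: leukemia, NSCLC, colon, CNS, melanoma, ovarian, renal, prostate, breast. GI50 is the concentration inhibiting cell growth by 50%. MG_MID is the arithmetic mean GI50 over tested lines; where 50% inhibition was not reached, the highest tested concentration was used.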

colon cancer subpanel = test: NCI five-dose screening, colon cancer subpanel; type: cell-based, human; details: for GI50: Homo sapiens
Method in brief: as §2

renal cancer subpanel = test: NCI five-dose screening, renal cancer subpanel; type: cell-based; details: Homo sapiens, TK-10, read-out: GI50 (range over subpanel)
Method in brief: as §2

prostate cell lines = test: NCI five-dose screening, prostate subpanel; type: cell-based; details: Homo sapiens, read-out: GI50 values (range over subpanel)
Method in brief: as §2

[5] = test system: VL51 (marginal zone lymphoma, MZL) cells; test: MTT cell proliferation assay, VL51; type: cell-based; details: Homo sapiens, VL51, 72 h, bound stated
[6] = test system: non-Hodgkin lymphoma (NHL) cells HBL1, SU-DHL-10, MINO, VL51; test: MTT cell proliferation assay, panel of four NHL cell lines; type: cell-based, human; details: for reduction in the percentage of cellular proliferation: 1 μM, 72 h incubation, towards each cell line
tubulin = test: Inhibition of tubulin assembly; type: biochemical; details: compared with 3d / CA-4
[7] = test system: tubulin (colchicine site); test: Inhibition of [3H]colchicine binding to tubulin; details: 5 μM inhibitor; 0.5 μM tubulin, 5.0 μM [3H]colchicine

IC50 [5] | SMILES | IC50 [1] | IC50 (PBL stimulated with PHA) | induction of apoptosis [3] | depolarization of the mitochondrial membrane (VL51 cells [4]) | GI50 (leukemia cell lines) | reduction in the percentage of cellular proliferation [6] | further results
– | COc1ccc(Cn2cc3c(c2-c2ccccc2)CCCc2cnoc2-3)cc1 [3d, 8-(4-Methoxybenzyl)-7-phenyl-4,5,6,8-tetrahydropyrrolo[3’,4’:3,4]cyclohepta[1,2-d][1,2]oxazole] | > 10000 nM | > 10000 nM | induced apoptosis to a lesser extent | slight depolarization of the mitochondrial membrane | – | – | increase of mitotic cells (p-histone H3 positive) (VL51 cells [2]): did not observe a significant increase of mitotic cells
< 500 nM | COc1ccc(Cn2cc3c(c2-c2cc(OC)c(OC)c(OC)c2)CCCc2cnoc2-3)cc1N [3z, 2-Methoxy-5-((7-(3,4,5-trimethoxyphenyl)-5,6-dihydropyrrolo[3’,4’:3,4]cyclohepta[1,2-d]isoxazol-8(4H)-yl)methyl)aniline] | > 10000 nM | > 10000 nM | massive apoptosis in a dose-dependent manner | depolarization was extensive | 300 to 650 nM | higher than 50% | GI50 (colon cancer subpanel; HCC 2998, read-out: GI50 (range over subpanel)): 380 to 560 nM; GI50 (renal cancer subpanel): 360 to 840 nM; GI50 (prostate cell lines): 430 to 840 nM; IC50 ([6]; Homo sapiens, 72 h, read-out: IC50 values (range over all four NHL cell lines)): 100 to 500 nM
< 500 nM | COc1ccc(Cn2cc3c(c2-c2cc(OC)c(OC)c(OC)c2)CCCc2cnoc2-3)cc1 [3u, 8-(4-Methoxybenzyl)-7-(3,4,5-trimethoxyphenyl)-4,5,6,8-tetrahydropyrrolo[3’,4’:3,4]cyclohepta[1,2-d][1,2]oxazole] | > 10000 nM | > 10000 nM | massive apoptosis in a dose-dependent manner | depolarization was extensive | 350 to 1560 nM | higher than 50% | calculated MG_MID for subpanel (leukemia cell lines; leukemia subpanel): 0.65 µM; GI50 (colon cancer subpanel; read-out: GI50 values (range over subpanel)): 390 to 1610 nM; calculated MG_MID for subpanel (colon cancer subpanel; colon cancer subpanel): 0.88 µM
– | COc1ccc(Cn2cc3c(c2-c2ccc(OC)cc2)CCCc2cnoc2-3)cc1 [3p, 8-(4-Methoxybenzyl)-7-(4-methoxyphenyl)-4,5,6,8-tetrahydropyrrolo[3’,4’:3,4]cyclohepta[1,2-d][1,2]oxazole] | – | – | – | – | – | – | fold less active on tubulin assembly (tubulin): about 4 fold
– | COc1ccc(/C=C\c2cc(OC)c(OC)c(OC)c2)cc1O [CA-4, combretastatin A-4] | – | – | – | – | – | – | Inhibition of colchicine binding % Inhibition ± SD [7]: 98 ± 2%
